Published values of several laboratories.
Lines come from different studies, so protocols differ.
Target: Myosin light chain kinase, smooth muscle (MYLK, Homo sapiens, UniProt Q15746)

For COc1ncccc1-c1cnn2ccc(N3CCN(C(=O)OC(C)C)CC3)nc12, the remaining binding was 85% (binding, competition with immobilised ligand; 1 µM).
For Cn1cncc1[C@](O)(COc1ccc(C#N)cc1-c1ccc(OC(F)(F)F)cc1)c1ccc(C#N)cc1, the remaining binding was 88% (cell-free assay, competition with immobilised ligand; 1 µM).
C#Cc1n[nH]c2c(-c3cn([C@@H](C)c4ccccn4)c(=O)[nH]c3=O)cc(F)cc12 gave an inhibition of 1.4% (enzyme activity, inhibitor; 0.1 µM).
Nc1ncc(-c2nc(N3CCOCC3)nc(N3CCOCC3)n2)c(C(F)F)n1 has a remaining binding of 78% (binding, competition with immobilised ligand; 10 µM).
C#Cc1n[nH]c2c(-c3cn([C@@H](C)c4ccccc4)c(=O)[nH]c3=O)cc(F)cc12 gave an inhibition of -0.2% (enzyme activity, inhibitor; 0.1 µM).
For CC(C)(C)c1cc(C=C(C#N)C#N)cc(Br)c1O, the remaining activity was 90.6% (enzyme activity, inhibitor; 0.5 µM).
Cc1nn(C)cc1-c1nc2c(N3CCN(Cc4ccc(Cl)cc4)CC3)c(Cl)cnc2[nH]1 has a remaining binding of 89% (binding, competition with immobilised ligand; 1 µM).
The inhibition of Cn1cc(-c2cccc(N3CCc4c(sc5c4CC(C)(C)C5)C3=O)c2CO)cc(Nc2ccncn2)c1=O is reported as -4% (enzyme activity, inhibitor; 1 µM).
For O=c1[nH]c2ccccc2n1C1CCN(Cc2ccc(-c3[nH]c4cc5ncnc5cc4nc3-c3ccccc3)cc2)CC1, the remaining signal was 104% (cell-free assay; 0.5 µM).
